STAT1 act = STAT1 signaling activators, primary screen, cell-based, HTS, luciferase reporter; NIH 3T3 STAT1-luciferase reporter, IFN-gamma, luminescence; 100% = IFN-gamma alone, no compound; activation (% of control), % at 5.5 µM; actives 2.6% (n = 200,000);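 active means activation above the screen-wide mean activation plus 3 SD, cut at about 130% in these data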;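 further: raw ratio to IFN-gamma control signal so 100% means no change and 0% no light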
STAT3 blocker = IL-6 driven STAT3 reporter inhibitors, primary screen, U3A cells, luciferase, luminescence, MLSCN library | IL-6 STAT3-luciferase reporter; host cell line lacks STAT1 | inhibition, % at 5.5 µM | actives 0.89% (n = 190,000);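 active means inhibition above the mean inhibition across all screened compounds plus 3 SD, cut at about 44% in these data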;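 further: 0% = DMSO only wells and 100% = 100 µM nifuroxazide control wells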
FLuc act counter = FLuc activators, initial screening, artefact control for FLuc-dependent activation tests, biochemical, ATPlite luminescence; ATPlite luciferase biochemical, 10 min; 0 = ATP-free wells, 1 = DMSO control; activation factor at 10 µM; 200,000 tested, under 10 active;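 active means luciferase activation factor, scaled between plate controls, of at least 2 with compound at 10 µM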
Target sequence (P08659 whole entry, looked up): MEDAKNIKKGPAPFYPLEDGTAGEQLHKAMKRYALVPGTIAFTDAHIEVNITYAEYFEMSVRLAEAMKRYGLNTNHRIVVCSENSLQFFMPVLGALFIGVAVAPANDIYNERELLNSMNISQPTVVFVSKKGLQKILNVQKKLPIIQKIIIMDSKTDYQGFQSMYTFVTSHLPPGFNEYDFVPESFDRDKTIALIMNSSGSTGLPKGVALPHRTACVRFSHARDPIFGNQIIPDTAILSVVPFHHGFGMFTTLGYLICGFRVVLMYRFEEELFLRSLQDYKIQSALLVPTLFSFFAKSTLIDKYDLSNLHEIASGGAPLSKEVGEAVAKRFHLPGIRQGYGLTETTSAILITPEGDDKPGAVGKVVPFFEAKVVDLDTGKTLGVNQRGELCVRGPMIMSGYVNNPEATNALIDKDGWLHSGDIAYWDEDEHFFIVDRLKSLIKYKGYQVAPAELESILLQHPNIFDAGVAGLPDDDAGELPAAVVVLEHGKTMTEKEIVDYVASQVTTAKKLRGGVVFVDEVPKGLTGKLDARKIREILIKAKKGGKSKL
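System: Luciferase/luciferin detection reagent, cell-free biochemical luciferase assay | Medium: PBS buffer for ATP | Dosing: Test compounds dosed from 2 mM stocks in 100% DMSO | Timing: 10 min at ambient temperature | Signal: Luminescence measurement of luciferase light output | Evaluation: Luciferase activation, seen as luminescence increase over controls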
STAT3 activator = IL-6 driven STAT3 reporter potentiators, primary screen, U3A cells, luciferase, luminescence, MLSCN library. actives 0.91% (n = 190,000). IL-6 STAT3-luciferase reporter; 100% = signal with IL-6 EC80 alone. AID 871, 2007. activation (% of control), % at 5.6 µM;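 active means activation above the screen-wide mean of compound activation plus 3 SD, cut at about 130% in these data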;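 further: 0% = background luminescence of wells with medium and substrate only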
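Test system: human U3A cells carrying STAT3-luciferase construct; control set: IL-6-only wells as 100% reference; timing: compound pre-incubation 1 h before IL-6, then 6 h stimulation at 37 °C; also added: IL-6 stimulus at 33 ng/mL final; evaluation: % activation versus median of IL-6-stimulated wells; detection: reporter luminescence signal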
STAT1 inh = STAT1 signaling inhibitors, primary screen, cell-based, HTS, luciferase reporter | NIH 3T3 STAT1-luciferase reporter, IFN-gamma, luminescence | inhibition, % at 5.5 µM | actives 0.35% (n = 200,000);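 active means inhibition above a set limit, the mean inhibition across all tested compounds plus 3 SD, cut at about 34% in these data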;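 further: 0% = IFN-gamma with DMSO and 100% = IFN-gamma with 300 µM nifuroxazide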
FLuc inh counter = firefly luciferase enzyme inhibitors, primary screen, artefact control for luciferase-based inhibitor screens, biochemical, luminescence, ATPLite. Luciferin 4-monooxygenase (Photinus pyralis), P08659. 10 min. inhibition, % at 10 µM. actives 1.5% (n = 200,000). AID 1006, 2008;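 active means inhibition above about 50% when tested at 10 µM, limit read from the data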
STAT1 activ conf = STAT1 signaling activators, confirmation, cell-based, HTS, luciferase reporter; shares compounds with STAT1 act; NIH 3T3 STAT1-luciferase reporter, IFN-gamma potentiation, luminescence; 100% = IFN-gamma EC80 alone, no compound; activation (% of control), % at 5.7 µM; actives 97% (n = 1,200);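 active means activation above a set limit carried over from the earlier primary STAT1 screen, cut at about 140% in these data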;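 further: simple ratio to median IFN-gamma plus DMSO wells so 0% means no light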
NFkB act = NF-kB reporter activators, TNF-alpha stimulated, counter-screen for STAT1 activator project, cell-based, HEK293T, luciferase luminescence | 100% = TNF-alpha with vehicle only | activation (% of control), % at 5.7 µM | actives 43% (n = 1,200) | shares compounds with STAT1 act;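 active means activation above the mean of solvent-only control wells plus 3 SD, set per campaign, cut at about 130% in these data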;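 further: TNF-alpha given at a submaximal dose yielding about 80% of full reporter signal; values are well signal over median control so 100% means no change and 0% no light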
STAT3 act 2 = STAT3 reporter activation by STAT1 hits, confirmation, counter-screen for STAT1 activator project, U3A cells, luciferase, luminescence; activation (% of control), % at 5.7 µM; AID 1316, 2008; actives 46% (n = 1,200); IL-6; cells lack STAT1; 100 = IL-6 alone, no compound effect; shares compounds with STAT1 act;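 active means activation above the solvent-only control well mean plus 3 SD, set per plate batch, cut at about 110% in these data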;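 further: 0% = no luminescence and 100% = median IL-6 plus DMSO wells; higher means more STAT3 reporter activation so hits are non-selective activators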
* hit, by the source's call; . = no result shown. The list is not random: actives were taken first. Their share in the collection is about 4.9%.

SMILES | STAT1 act | STAT3 blocker | FLuc act counter | STAT3 activator | STAT1 inh | FLuc inh counter | STAT1 activ conf | NFkB act | STAT3 act 2
CCn1c(C)c(C(C)=O)c(N2CCN(C(=O)c3ccco3)CC2)nc1=S | 102.1 | -2.0 | 1 | 105.3 | -2.4 | -1.8 | . | . | .
CN(c1ccccc1C(=O)N1CCN(Cc2ccc3c(c2)OCO3)CC1)S(C)(=O)=O | 100.4 | 5.7 | 1 | 96.5 | -1.6 | -3.4 | . | . | .
CC(=O)Nc1ccc(NC(=O)/C=C/c2ccc3c(c2)OCO3)cc1 | 107.8 | 1.4 | 0.9 | 104.5 | -10.8 | 5.0 | . | . | .
Cc1ccc(Nc2nc(-c3ccncc3)cs2)cc1 | 174.6* | -1.1 | 0.6 | 101.4 | -78.8 | 35.1 | 214.6* | 137.0* | 125.9*
C#CCN1C(=O)S/C(=C/c2cc(C)n(CC)c2C)C1=O | 199.4* | -0.1 | 0.7 | 99.6 | -109.4 | 25.7 | 239.2* | 133.6* | 101.9
O=C(c1ccc(COc2ccc3c(c2)CCC3)o1)N1CCN(c2ccccc2)CC1 | 101.9 | -6.2 | . | 108.8 | -2.1 | . | . | . | .
O=C1CC(/C=C/c2cccnc2)=Nc2ccccc2N1 | 93.5 | 1.9 | 0.9 | 98.3 | 7.0 | 6.3 | . | . | .
Cc1nc2c(N=Nc3ccccc3F)c(N)nn2c(N)c1C#N | 166.0* | -16.4 | 1 | 117.0 | -71.3 | 3.9 | 146.0* | 125.2 | 123.4*
O=C(Nc1ccc(N2CCOCC2)c(Cl)c1)c1cccc(F)c1 | 185.4* | -1.4 | 0.8 | 104.4 | -84.1 | 16.0 | 193.4* | 134.9* | 117.7*
O=C(Nc1nnc(C23CC4CC(CC(C4)C2)C3)s1)c1ccco1 | 151.7* | 1.2 | 0.7 | 101.6 | -57.4 | 27.5 | 190.3* | 131.2 | 120.2*
CSc1nc(S(=O)(=O)c2ccc(C)cc2)c(Cl)s1 | 88.9 | 7.9 | 1 | 95.3 | 11.8 | 0.0 | . | . | .
O=S(=O)(Nc1nc2ccccc2nc1N1CCc2ccccc2C1)c1ccc(Br)cc1 | 158.0* | 25.0 | 0.5 | 81.3 | -65.6 | 45.5 | 180.8* | 84.9 | 133.4*
CN(C)C(CNC(=O)CNC(=O)c1ccc(Br)cc1)c1ccccc1 (stereo not given) | 94.6 | 4.1 | 1 | 104.2 | 3.8 | -3.4 | . | . | .
CC(C)n1cc(CN2CCCC(CO)(Cc3cccc(Cl)c3)C2)cn1 (stereo not given) | 89.0 | 0.0 | 1 | 103.9 | 10.6 | 3.6 | . | . | .
CC(=O)Nc1ccc2c(c1)C(=O)c1ccccc1C2=O | 156.1* | 6.0 | 0.5 | 101.5 | -62.6 | 46.3 | 202.8* | 139.2* | 106.2
NS(=O)(=O)c1ccc(Oc2ccc(S(N)(=O)=O)cc2)cc1 | 89.0 | 2.6 | 1.1 | 99.0 | 10.4 | -5.1 | . | . | .
CCCCN(CC)CCNC(=O)CN1C(=O)COc2ccc(S(=O)(=O)N3CCCC3)cc21 | 104.3 | 0.3 | 1 | 97.7 | -4.8 | -2.5 | . | . | .
COc1ccc(N2CCN(C(=O)Cn3c(=O)[nH]c4ccccc4c3=O)CC2)cc1 | 99.9 | -0.6 | 1 | 105.6 | -0.3 | 1.3 | . | . | .
Cc1ccc(C)n1-c1nccc(-c2ccco2)n1 | 105.6 | 2.9 | 1 | 103.4 | -7.5 | 0.0 | . | . | .

Bioassay records from PubChem BioAssay.
